Results from ChEMBL document CHEMBL2311390, “Synthesis and preliminary evaluation of pharmacological properties of some piperazine derivatives of xanthone” (Bioorg Med Chem, 2013).

Key:
Rattus norvegicus [1] = assay: Hypotensive activity in normotensive Wistar rat assessed as reduction of diastolic blood pressure at 0.625 mg/kg, iv after 5 mins; format: functional, Artery
Method in brief: (§1)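 Male normotensive Wistar rats were anaesthetised with thiopental 75 mg/kg ip. The right carotid artery was cannulated with heparinised saline for pressure recording. After 5 min of stabilisation, compound was injected into the tail vein at 1 mL/kg. Systolic and diastolic pressure were followed up to 60 min. Data are means ± SEM of 5–6 rats, analysed by one-way ANOVA.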

Rattus norvegicus [2] = assay: Hypotensive activity in normotensive Wistar rat assessed as reduction of diastolic blood pressure at 0.31 mg/kg, iv after 5 mins; format: functional, Artery; method in brief: as §1
Rattus norvegicus [3] = assay: Hypotensive activity in normotensive Wistar rat assessed as reduction of systolic blood pressure at 0.625 mg/kg, iv after 5 mins; format: functional, Artery
Method in brief: (§2)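 Male normotensive Wistar rats (170–350 g) anaesthetised with thiopental 75 mg/kg ip; right carotid artery cannulated with heparinised saline-filled polyethylene tubing for pressure recording. After a 5 min stabilisation, compound given into the caudal vein at 1 mL/kg. Systolic pressure is recorded at 0, 5, 10, 20, 30 and 60 min, and the data are reported as mean ± SEM of five to six animals, with one-way ANOVA.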

Rattus norvegicus [4] = assay: Hypotensive activity in normotensive Wistar rat assessed as reduction of diastolic blood pressure at 1.25 mg/kg, iv after 5 mins; format: functional, Artery; method in brief: as §1
Rattus norvegicus [5] = assay: Hypotensive activity in normotensive Wistar rat assessed as reduction of systolic blood pressure at 1.25 mg/kg, iv after 60 mins; format: functional, Artery; method in brief: as §2
Rattus norvegicus [6] = assay: Hypotensive activity in normotensive Wistar rat assessed as reduction of systolic blood pressure at 1.25 mg/kg, iv after 5 mins; format: functional, Artery; method in brief: as §2
Rattus norvegicus [7] = assay: Hypotensive activity in normotensive Wistar rat assessed as reduction of diastolic blood pressure at 1.25 mg/kg, iv after 10 mins; format: functional, Artery; method in brief: as §1
Rattus norvegicus [8] = assay: Cardiotoxicity in Wistar rat assessed as PQ interval at 10 mg/kg, iv after 5 mins by ECG analysis; format: toxicity, organism-based; design: dose 10 mg/kg, route intravenous; details: in vivo
Method in brief: (§3)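 Male normotensive Wistar rats, 170–350 g, six per group. Compound given iv at a constant volume of 1 mL/kg. ECG was recorded just before dosing and at 1, 5 and 15 min after. PQ, QRS and QT intervals and heart rate were read from the trace. Groups were compared by one-way ANOVA.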

Rattus norvegicus [9] = assay: Cardiotoxicity in Wistar rat assessed as QT interval at 10 mg/kg, iv after 10 mins by ECG analysis; format: toxicity, organism-based; design: dose 10 mg/kg, route intravenous; details: in vivo
Rattus norvegicus [10] = assay: Cardiotoxicity in Wistar rat assessed as PQ interval at 10 mg/kg, iv after 15 mins by ECG analysis; format: toxicity, organism-based; design: dose 10 mg/kg, route intravenous; details: in vivo, 0.25 h; method in brief: as §3
Rattus norvegicus [11] = assay: Cardiotoxicity in Wistar rat assessed as hear beats per min at 10 mg/kg, iv after 10 mins by ECG analysis; format: toxicity, organism-based; design: dose 10 mg/kg, route intravenous; details: in vivo
Rattus norvegicus [12] = assay: Cardiotoxicity in Wistar rat assessed as hear beats per min at 5 mg/kg, iv after 10 mins by ECG analysis; format: toxicity, organism-based; design: dose 5 mg/kg, route intravenous; details: in vivo
Rattus norvegicus [13] = assay: Cardiotoxicity in Wistar rat assessed as QRS interval at 5 mg/kg, iv after 15 mins by ECG analysis; format: toxicity, organism-based; design: dose 5 mg/kg, route intravenous; details: in vivo, 0.25 h; method in brief: as §3
Rattus norvegicus [14] = assay: Cardiotoxicity in Wistar rat assessed as QRS interval at 5 mg/kg, iv after 5 mins by ECG analysis; format: toxicity, organism-based; design: dose 5 mg/kg, route intravenous; details: in vivo; method in brief: as §3
Rattus norvegicus [15] = assay: Cardiotoxicity in Wistar rat assessed as QT interval at 5 mg/kg, iv after 10 mins by ECG analysis; format: toxicity, organism-based; design: dose 5 mg/kg, route intravenous; details: in vivo
Rattus norvegicus [16] = assay: Cardiotoxicity in Wistar rat assessed as QT interval at 5 mg/kg, iv after 15 mins by ECG analysis; format: toxicity, organism-based; design: dose 5 mg/kg, route intravenous; details: in vivo, 0.25 h; method in brief: as §3
Rattus norvegicus [17] = assay: Cardiotoxicity in Wistar rat assessed as PQ interval at 5 mg/kg, iv after 5 mins by ECG analysis; format: toxicity, organism-based; design: dose 5 mg/kg, route intravenous; details: in vivo; method in brief: as §3

Compound COc1ccccc1N1CCN(CCCOc2cccc3c(=O)c4ccccc4oc23)CC1.Cl has an Activity (Rattus norvegicus [1]) of 101 mmHg, an Activity (Rattus norvegicus [2]) of 107.2 mmHg and an Activity (Rattus norvegicus [3]) of 122 mmHg.
Compound COc1ccccc1N1CCN(CC(COc2cccc3c(=O)c4ccccc4oc23)OC(C)=O)CC1.Cl (racemic) has an Activity (Rattus norvegicus [4]) of 92.8 mmHg, an Activity (Rattus norvegicus [1]) of 95.6 mmHg and an Activity (Rattus norvegicus [5]) of 116.6 mmHg. It also gave an Activity (Rattus norvegicus [6]) of 119 mmHg, an Activity (Rattus norvegicus [7]) of 93.6 mmHg and an Activity (Rattus norvegicus [3]) of 124.8 mmHg.
Compound COc1ccccc1N1CCN(CC(O)COc2cccc3c(=O)c4ccccc4oc23)CC1.Cl (racemic) has an Activity (Rattus norvegicus [2]) of 102.8 mmHg.
With Cl.Cl.Cl.O=c1c2ccc(Cl)cc2oc2c(OCC(O)CN3CCN(CCOc4ccccc4)CC3)cccc12 (racemic) the Activity (Rattus norvegicus [8]) was 33.12 ms, the Activity (Rattus norvegicus [4]) was 102.6 mmHg and the Activity (Rattus norvegicus [9]) was 50.48 ms. It also gave an Activity (Rattus norvegicus [10]) of 32.81 ms, an Activity (Rattus norvegicus [5]) of 114.8 mmHg and an Activity (Rattus norvegicus [11]) of 242.43 bpm. For the same compound, the Activity (Rattus norvegicus [6]) was 117.2 mmHg and the Activity (Rattus norvegicus [7]) was 101.2 mmHg.
With Cl.Cl.Cl.O=c1c2ccc(Cl)cc2oc2c(OCC(O)CN3CCN(C/C=C/c4ccccc4)CC3)cccc12 (racemic) the Activity (Rattus norvegicus [12]) was 324.3 bpm, the Activity (Rattus norvegicus [13]) was 20.3 ms and the Activity (Rattus norvegicus [14]) was 20.2 ms. It also gave an Activity (Rattus norvegicus [15]) of 74.7 ms, an Activity (Rattus norvegicus [16]) of 74.6 ms and an Activity (Rattus norvegicus [17]) of 45.7 ms.
For Cl.Cl.Cl.O=c1c2ccc(Cl)cc2oc2c(OCC(O)CN3CCN(Cc4ccccc4)CC3)cccc12 (racemic), the Activity (Rattus norvegicus [8]) was 41.9 ms, the Activity (Rattus norvegicus [9]) was 72.8 ms and the Activity (Rattus norvegicus [10]) was 40.9 ms. It also gave an Activity (Rattus norvegicus [11]) of 285 bpm.
Compound Cl.Cl.O=c1c2ccccc2oc2c(OCC(O)CN3CCN(C/C=C/c4ccccc4)CC3)cccc12 (racemic) has an Activity (Rattus norvegicus [12]) of 311.3 bpm, an Activity (Rattus norvegicus [13]) of 24 ms and an Activity (Rattus norvegicus [14]) of 23.4 ms. For the same compound, the Activity (Rattus norvegicus [15]) was 77 ms, the Activity (Rattus norvegicus [16]) was 77.6 ms and the Activity (Rattus norvegicus [17]) was 41.5 ms.
